Activity calls are given as the source filed them. The calls are words filed in the database; no cut-off is given here.
Tests used:
HepG2 [1] = assay: Genotoxicity in human HepG2 cells assessed as micronuclei formation at 50 uM after 24 hrs by DAPI staining; assay type: toxicity, cell-based; conditions: hepg2, 24 h
Method in brief: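 HepG2 cells were exposed to 50 μM for 24 h, with benzo(a)pyrene as positive control. Cells were swollen in hypotonic KCl/NaCl for 10 min at 37°C, fixed in methanol/acetic acid 3:1 and stained with DAPI at 2 μg/ml. Three independent experiments, one-way ANOVA.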

[2] = target: BDNF/NT-3 growth factors receptor (Rattus norvegicus) (UniProt Q63604); assay: Agonist activity at TrkB receptor in E17 rat embryo primary neurons assessed as TrkB phosphorylation at tyrosine 817 at 500 nM after 15 mins by immunoblotting analysis; assay type: functional
BDNF/NT-3 growth factors receptor (Rattus norvegicus), sequence (Q63604 whole entry): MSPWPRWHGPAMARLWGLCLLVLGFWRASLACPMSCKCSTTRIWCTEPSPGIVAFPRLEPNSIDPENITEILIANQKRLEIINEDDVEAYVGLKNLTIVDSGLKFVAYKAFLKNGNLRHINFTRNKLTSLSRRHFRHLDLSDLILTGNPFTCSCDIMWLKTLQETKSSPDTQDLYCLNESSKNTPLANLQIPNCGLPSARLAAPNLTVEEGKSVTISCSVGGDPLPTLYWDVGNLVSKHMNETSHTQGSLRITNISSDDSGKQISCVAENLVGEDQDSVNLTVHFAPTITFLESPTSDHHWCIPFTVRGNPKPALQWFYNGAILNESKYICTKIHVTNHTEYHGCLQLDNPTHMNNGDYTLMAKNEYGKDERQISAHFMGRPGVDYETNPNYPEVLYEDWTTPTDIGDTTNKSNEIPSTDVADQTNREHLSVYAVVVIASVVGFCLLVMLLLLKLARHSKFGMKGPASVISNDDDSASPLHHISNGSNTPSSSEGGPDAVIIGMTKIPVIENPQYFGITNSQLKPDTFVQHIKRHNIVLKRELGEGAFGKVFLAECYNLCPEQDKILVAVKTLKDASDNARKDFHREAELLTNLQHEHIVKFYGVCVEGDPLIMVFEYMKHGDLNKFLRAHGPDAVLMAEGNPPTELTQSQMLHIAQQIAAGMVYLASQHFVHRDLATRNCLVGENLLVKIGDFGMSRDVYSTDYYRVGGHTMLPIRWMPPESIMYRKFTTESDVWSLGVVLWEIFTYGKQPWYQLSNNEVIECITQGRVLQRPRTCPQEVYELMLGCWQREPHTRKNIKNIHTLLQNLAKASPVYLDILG
Method in brief: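 Primary cortical cultures from E17 rat embryos were exposed to 500 nM for 15 min. Lysates were immunoblotted for p-TrkB and p-Akt (20 μg per lane). Two replicate experiments.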

Mus musculus [3] = assay: Agonist activity at TrkB receptor in C57BL/J6 mouse brain assessed as Akt phosphorylation at serine 473 in hippocampus at 1 mg/kg, po after 4 hrs by ELISA; assay type: functional, organism-based; design: dose 1 mg/kg
Method in brief: (§1)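 Male C57BL/6 mice, two months old, received a single 1 mg/kg oral dose, with saline controls. Brain was taken at set time points and lysed. Phospho-Akt S473 was measured by sandwich ELISA on 20 μg lysate: overnight capture at 4°C, detection antibody, HRP secondary and TMB, read at 450 minus 650 nm. Two replicate experiments, one-way ANOVA against control.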

Mus musculus [4] = assay: Agonist activity at TrkB receptor in C57BL/J6 mouse brain assessed as TrkB phosphorylation at tyrosine 816 in hippocampus at 1 mg/kg, po after 4 hrs by immunoblotting analysis; assay type: functional, organism-based; design: dose 1 mg/kg
Method in brief: (§2)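 Male C57BL/6 mice, two months old, received a single 1 mg/kg oral dose, with saline controls. Brain or hippocampus was collected 4 h later (time-course samples at various times). Homogenates were ultracentrifuged and 40 μg supernatant was immunoblotted for p-TrkB, p-Akt and p-MAPK.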

HepG2 [5] = assay: Cytotoxicity against human HepG2 cells assessed as cell death upto 100 uM after 24 hrs by LDH assay; assay type: cell-based; conditions: hepg2, 24 h
Method in brief: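 HepG2 cells were exposed to a range of concentrations up to 100 μM for 24 h, and cytotoxicity was measured by LDH release. n=3.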

HepG2 [6] = assay: Genotoxicity in human HepG2 cells assessed as induction of DNA lesion at 100 uM after 24 hrs by comet assay; assay type: toxicity, cell-based; conditions: hepg2, 24 h
Method in brief: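 HepG2 cells were exposed to 100 μM for 24 h, with etoposide as positive control. Cells were embedded in agarose, lysed 2 h at 4°C at pH 10, unwound 40 min in alkali at pH >13 and electrophoresed at 25 V for 30 min at 4°C. After ethidium bromide staining, comet-tail nuclei were counted in >100 cells per field. Three independent experiments, one-way ANOVA.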

Mus musculus [7] = assay: AUC (infinity) in mouse at 1 mg/kg, iv by HPLC analysis; assay type: ADME, organism-based, Plasma; design: time infinity, dose 1 mg/kg, route intravenous; conditions: in vivo
Method in brief: (§3)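 Mice of 20–30 g, 6–8 weeks old, dosed i.v. or orally. Blood was drawn at 3, 10, 30, 60, 120, 240, 360 and 480 min into lithium-heparin tubes, spun at 2500 × g for 15 min at 4°C within 1 h and stored at −20°C. Plasma was analysed by HPLC, 3 mice per time point. AUC was calculated by the linear/log trapezoidal method.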

Mus musculus [8] = assay: Volume of distribution at steady state in mouse at 1 mg/kg, iv by HPLC analysis; assay type: ADME, organism-based; design: dose 1 mg/kg, route intravenous; conditions: in vivo
Method in brief: (§4)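 Mice (20–30 g, 6–8 weeks old) were dosed i.v. or orally. Blood was drawn into lithium-heparin tubes at 3, 10, 30, 60, 120, 240, 360 and 480 min, with 3 mice per time point. Plasma was separated at 2500 × g for 15 min at 4°C within 1 h and stored at −20°C. Samples were analysed by HPLC, and AUC was calculated by the linear/log trapezoidal method.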

Mus musculus [9] = assay: Agonist activity at TrkB receptor in C57BL/J6 mouse brain assessed as Akt phosphorylation at serine 473 in hippocampus at 1 mg/kg, po after 4 hrs by immunoblotting analysis; assay type: functional, organism-based; design: dose 1 mg/kg; method in brief: as §2
Mus musculus [10] = assay: Volume of distribution in mouse at 1 mg/kg, iv by HPLC analysis; assay type: ADME, organism-based; design: dose 1 mg/kg, route intravenous; conditions: in vivo; method in brief: as §4
Mus musculus [11] = assay: Agonist activity at TrkB receptor in C57BL/J6 mouse brain assessed as MAPK phosphorylation in hippocampus at 1 mg/kg, po after 4 hrs by immunoblotting analysis; assay type: functional, organism-based; design: dose 1 mg/kg; method in brief: as §2
Mus musculus [12] = assay: Elimination half life in mouse at 1 mg/kg, iv by HPLC analysis; assay type: ADME, organism-based; design: dose 1 mg/kg, route intravenous; conditions: in vivo; method in brief: as §3
Mus musculus [13] = assay: AUC last in mouse at 1 mg/kg, iv by HPLC analysis; assay type: ADME, organism-based, Plasma; design: time 0 - last, dose 1 mg/kg, route intravenous; conditions: in vivo; method in brief: as §3
Mus musculus [14] = assay: Agonist activity at TrkB receptor in C57BL/J6 mouse brain assessed as TrkB phosphorylation at tyrosine 816 in cortex at 5 mg/kg, po administered qd for 21 days by immunoblotting analysis; assay type: functional, organism-based; design: dose 5 mg/kg
Mus musculus [15] = assay: Agonist activity at TrkB receptor in C57BL/J6 mouse brain assessed as TrkB phosphorylation at tyrosine 706 at 1 mg/kg, po by immunoblotting analysis; assay type: functional, organism-based; design: dose 1 mg/kg; method in brief: as §2
Mus musculus [16] = assay: Agonist activity at TrkB receptor in C57BL/J6 mouse brain assessed as Akt phosphorylation at serine 473 at 1 mg/kg, po by immunoblotting analysis; assay type: functional, organism-based; design: dose 1 mg/kg; method in brief: as §2
Mus musculus [17] = assay: Agonist activity at TrkB receptor in C57BL/J6 mouse brain assessed as Akt phosphorylation at serine 473 at 1 mg/kg, po after 8 hrs by ELISA relative to control; assay type: functional; method in brief: as §1
Mus musculus [18] = assay: Antidepressant activity in C57BL/J6 mouse assessed as reduction of immobility at 5 mg/kg, po administered qd for 21 days recorded in last 4 mins by forced swim test; assay type: functional, organism-based; design: dose 5 mg/kg
Method in brief: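 Male C57BL/6J mice, 2–3 months old, were gavaged daily for 21 days with drug (5 or 2.5 mg/kg) or saline and adapted to the test room for 2 days. With no preswim, each mouse was placed for 6 min in a 16-cm cylinder of 24 °C water, 14 cm deep. Immobility in the last 4 min was scored blind and compared by unpaired t-test (n=6 or 8).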

Mus musculus [19] = assay: Antidepressant activity in C57BL/J6 mouse assessed as increase in locomotion at 5 mg/kg, po qd for 21 days tested on day 22 by locomotor activity assay; assay type: functional, organism-based; design: dose 5 mg/kg
Method in brief: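 Male C57BL/6J mice were gavaged with 5 mg/kg/day or saline vehicle for 21 days. On day 22, ambulation (consecutive photobeam breaks) was recorded in automated chambers for 2 h in 30-min intervals. n=6, two-way ANOVA.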

Mus musculus [20] = assay: Agonist activity at TrkA receptor in C57BL/J6 mouse brain assessed as TrkA phosphorylation at tyrosine 794 in cortex at 5 mg/kg, po administered qd for 21 days by immunoblotting analysis; assay type: functional, organism-based; design: dose 5 mg/kg
Mus musculus [21] = assay: Agonist activity at TrkB receptor in C57BL/J6 mouse brain assessed as Akt phosphorylation at serine 473 at 1 mg/kg, po after 8 hrs by ELISA; assay type: functional, organism-based; design: dose 1 mg/kg; method in brief: as §1
Mus musculus [22] = assay: Agonist activity at TrkB receptor in C57BL/J6 mouse brain assessed as Akt phosphorylation at serine 473 at 1 mg/kg, po after 1 hr by ELISA; assay type: functional, organism-based; design: dose 1 mg/kg; method in brief: as §1
Mus musculus [23] = assay: Agonist activity at TrkB receptor in C57BL/J6 mouse brain assessed as Akt phosphorylation at serine 473 at 1 mg/kg, po after 4 hrs by ELISA; assay type: functional, organism-based; design: dose 1 mg/kg; method in brief: as §1

Activity [2] | SMILES | Activity (Mus musculus [3]) | Activity (Mus musculus [4]) | further results
– | c1ccc2c(c1)cc1ccc3cccc4ccc2c1c34 | – | – | Activity (HepG2 [1]): Toxic
Active | CN(C)c1ccc(-c2cc(=O)c3c(F)cc(O)c(O)c3o2)cc1 | Active | Active | –
– | O=c1cc(-c2ccc(N3CCCC3)cc2)oc2c1ccc1nc[nH]c12 | – | – | Activity (HepG2 [5]): Non-toxic; Activity (HepG2 [1]): Non-toxic; Activity (HepG2 [6]): Non-toxic
Active | Br.CN(C)c1ccc(-c2cc(=O)c3ccc(O)c(O)c3o2)cc1 | Active | Active | AUC (Mus musculus [7]): 5943 ng·min/mL; Vdss (Mus musculus [8]): 0.803 L/kg; Activity (Mus musculus [9]): Active; Vz (Mus musculus [10]): 2.117 L/kg; Activity (Mus musculus [11]): Active; beta t1/2 (Mus musculus [12]): 9 min; AUClast (Mus musculus [13]): 5930 ng·min/mL
inactive | O=c1cc(-c2ccc(F)cc2)[nH]c2c(O)c(O)ccc12 | Active | Active | –
Active | CN(C)c1ccc(-c2cc(=O)c3ccc4nc[nH]c4c3o2)cc1 | Active | Active | Activity (Mus musculus [14]): Active; Activity (Mus musculus [9]): Active; Activity (HepG2 [5]): Non-toxic; Activity (HepG2 [1]): Non-toxic; Activity (Mus musculus [15]; TDE = time-dependent effect): tde; Activity (Mus musculus [11]): Active; Activity (HepG2 [6]): Toxic; Activity (Mus musculus [16]; TDE = time-dependent effect): tde; Activity (Mus musculus [17]): 250%; Activity (Mus musculus [18]): Active; Activity (Mus musculus [19]): Active; Activity (Mus musculus [20]): inactive
Active | O=c1cc(-c2cncnc2)oc2c(O)c(O)ccc12 | Active | Active | –
Active | O=c1c(F)c(-c2cccc(O)c2)oc2c(O)c(O)ccc12 | Active | Active | Activity (Mus musculus [14]): Active; Activity (Mus musculus [21]): inactive; Activity (Mus musculus [15]): inactive; Activity (Mus musculus [16]): inactive; Activity (Mus musculus [22]): Active; Activity (Mus musculus [18]): Active; Activity (Mus musculus [20]): inactive; Activity (Mus musculus [23]): inactive
Active | O=c1cc(-c2ccccc2)oc2c(O)c(O)cc(F)c12 | Active | Active | –
inactive | O=c1cc(-c2ccccc2)[nH]c2c(O)c(O)ccc12 | Active | Active | –
Active | CN(C)c1cccc(-c2cc(=O)c3ccc(O)c(O)c3o2)c1 | Active | Active | –
inactive | O=c1cc(-c2ccc(F)cc2)oc2c(O)c(O)ccc12 | – | – | –
Active | O=c1c(F)c(-c2ccccc2)oc2c(O)c(O)ccc12 | Active | Active | –
